# ATG4B inhibitor – ATG4B (human) cysteine protease inhibition. Q9Y4P1. ATG4B cleavage of LC3-PLA2, NBD-HPC fluorescence, 1 h. inhibition, % at 8.33 µM. 340,000 tested, 0.51% active; in the data active = inhibition above about 40%
# Target sequence (Q9Y4P1 whole entry, looked up): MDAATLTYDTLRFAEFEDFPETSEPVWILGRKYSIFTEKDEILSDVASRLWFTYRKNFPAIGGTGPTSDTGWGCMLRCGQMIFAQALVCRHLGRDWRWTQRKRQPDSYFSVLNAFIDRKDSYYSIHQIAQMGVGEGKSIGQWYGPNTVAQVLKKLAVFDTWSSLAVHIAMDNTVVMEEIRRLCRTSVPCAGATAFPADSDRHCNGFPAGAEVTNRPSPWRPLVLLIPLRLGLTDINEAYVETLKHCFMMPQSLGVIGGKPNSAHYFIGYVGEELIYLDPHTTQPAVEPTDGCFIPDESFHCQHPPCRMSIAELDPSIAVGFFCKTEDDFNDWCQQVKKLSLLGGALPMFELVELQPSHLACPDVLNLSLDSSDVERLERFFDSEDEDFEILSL
# Exocytosis inh – lytic granule exocytosis inhibition; TALL-104 LAMP-1 surface exposure, flow cytometry; cells stimulated with thapsigargin and PMA; inhibition, % at 10 µM; 360,000 tested, 0.66% active; AID 651702;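 active = inhibition above about 55%, limit read from the data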
# CendR NRP1 mod – alters CendR peptide binding to human NRP-1 | O14786 | FAM-RPARPAR peptide binding to NRP-1, fluorescence polarization | inhibition, % at 25 µM | 360,000 tested, 0.85% active | AID 602438;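 active = inhibition or corrected inhibition above about 18%, plus a signal ratio from 0.5 to 1.5, limit read from the data, passing the limit was not always enough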
# ABCB6 inh MLPCN – blocks the human ABCB6 transporter; K562-ABCB6 porphyrin accumulation, flow cytometry, 1 h; hits give low values; 360,000 tested, 0.19% active; fluorescence ratio to DMSO, % at 10 µM;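 active = fluorescence ratio to DMSO below 75%, the collection mean minus 3 SD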;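 note: signal is porphyrin accumulated inside mitochondria; lower ratio means ABCB6 inhibition with less porphyrin fluorescence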
# Arr AP2 block – human beta-arrestin and AP2 interaction inhibition | FITC-arrestin peptide / GST-AP2 beads, flow cytometry; AP2 beta2 appendage carries R879A mutation | inhibition, % at 10 µM | 340,000 tested, 0.31% active | AID 504490;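 active = inhibition above a set limit, near 3 SD of compounds lacking own fluorescence, cut at about 54% in these data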
#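 Material – GST-tagged AP2 beta2-adaptin appendage (R879A) on 4 µm glutathione beads · Probe or stimulus – fluorescein-tagged arrestin peptide at 50 nM final · Timing – 12 min plus 1 h, RT · Detection – bead flow cytometry, FITC channel · Read-out basis – inhibition as reduced fluorescein signal on beads, percent · Medium – PBS plus Tween 20 (0.05%) and BSA (0.1%)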
# Myeloid diff 2 – compounds promoting myeloid differentiation | ER-HoxA9 myeloid progenitors, lysozyme-GFP differentiation, flow cytometry | calls only at 10 µM | 360,000 tested, 1% active | AID 624256;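 active = normalized GFP-positive differentiation at or above the plate's own cutoff, the solvent-only control mean plus 3 SD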;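 note: cells exposed to compound for four days before flow analysis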
# Granule exo CP1 – blocks lytic granule exocytosis. shares compounds with Exocytosis inh. TALL-104 cells, LAMP-1 externalization, flow cytometry; stimulated with PMA plus thapsigargin. AID 651954. 1,500 tested, 11% active. inhibition, % at 10 µM; in the data active = inhibition above about 60%
# A number is an active result; 0 = inactive; ? = inconclusive; - = not tested or not shown. Hits are enriched below; roughly 3.3% of the tested compounds scored in any of these assays.
SMILES,ATG4B inhibitor,Exocytosis inh,CendR NRP1 mod,ABCB6 inh MLPCN,Arr AP2 block,Myeloid diff 2,Granule exo CP1
CNC(=S)Nc1cc(Cl)ccc1Oc1ccccc1,0,0,0,0,0,0,-
N#Cc1nc(COc2ccccc2Cl)oc1NCc1ccco1,0,56.3,0,0,0,0,0
CCOC(=O)c1ccc(N=c2sc(C(=O)OC)cc(=O)n2Cc2ccco2)cc1,0,0,0,0,0,0,-
CC(C)(C)C(=O)NC(=O)Nc1ccccc1C(F)(F)F,0,109,0,0,0,0,0
Cc1ccc(S(=O)(=O)CCC(=O)OCCOc2cccc(Br)c2)cc1,0,0,0,0,0,0,-
COc1cc2c(c(OC)c1OC)-c1ccc(SC)c(=O)cc1C(NC=O)CC2 (centres undefined),0,0,0,0,0,-,-
CCOC(=O)CC1COCCN1C(=O)CCc1nnc(-c2ccsc2)o1 (centres undefined),0,0,0,0,0,0,-
Cc1ccc(OCCN(C)C(=O)C2CCC(=O)N(CC3CCCCC3)C2)cc1 (centres undefined),0,0,0,0,0,0,-
O=C(c1ccco1)N1CCCC(c2nc3c(nnn3Cc3ccccc3)c(=O)[nH]2)C1 (centres undefined),0,0,0,0,0,0,-
CN(C)CCNc1nc2sc3c(c2c(=O)n1Cc1ccccc1)CCCCC3,0,57.4,0,0,0,0,0
O=C(NC1CCN(Cc2ccccc2)CC1)C1CCN(c2nnc(-n3cccc3)s2)CC1,0,0,0,0,0,?,-
